Assay outcomes from PubChem.
An excerpt weighted towards active compounds, which were near 5.2% of everything screened.
core dimer inh – inhibitors of HCV core protein dimerization, primary screen, biochemical, TR-FRET, high-throughput. TR-FRET GST/Flag-core106 dimerization, 1536-well. inhibition, % at 5 µM. 300,000 compounds, 0.33% hits;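 active means inhibition above the mean of all tested compounds plus 3 SD, set per screening campaign, cut at about 45% in these data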
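test system = GST/Flag-tagged HCV core106 proteins | probe or stimulus = Eu donor and XL665 acceptor anti-tag antibodies | times = compound-protein-antibody incubation 4 h at 22.5 °C | signal = TR-FRET, excitation 340 nm, emission 617 and 671 nm | measure = percent inhibition of core106 dimerization signal | controls = wells lacking GST-core106 and wells with excess unlabelled core106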
ZTA counter – counter-screen for EBNA-1 inhibitors: inhibitors of Epstein-Barr virus ZTA; P03206; inhibition, % at 11 µM; AID 2234; ZTA-DNA binding, fluorescence polarization; 320,000 compounds, 0.15% hits; in the data active means inhibition above about 33%
Target sequence (P03206 whole entry, looked up): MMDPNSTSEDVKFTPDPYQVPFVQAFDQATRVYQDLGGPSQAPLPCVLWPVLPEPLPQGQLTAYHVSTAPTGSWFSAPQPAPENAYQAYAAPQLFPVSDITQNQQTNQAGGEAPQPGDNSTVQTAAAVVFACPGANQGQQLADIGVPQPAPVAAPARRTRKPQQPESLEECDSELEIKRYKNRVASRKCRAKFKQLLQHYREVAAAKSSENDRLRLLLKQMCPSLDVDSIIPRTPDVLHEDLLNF
ALR H2O2 inh – inhibitors of human ALR sulfhydryl oxidase, primary screen, biochemical, H2O2 detection, HRP-luminol luminescence, single point; purified ALR, DTT oxidation; inhibition, % (test concentration not listed); 290,000 compounds, 3.8% hits; AID 485317, 2010;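 active means mean replicate inhibition above about 79%, with every replicate also reaching it, limit read from the data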
Target sequence (P55789 whole entry, looked up): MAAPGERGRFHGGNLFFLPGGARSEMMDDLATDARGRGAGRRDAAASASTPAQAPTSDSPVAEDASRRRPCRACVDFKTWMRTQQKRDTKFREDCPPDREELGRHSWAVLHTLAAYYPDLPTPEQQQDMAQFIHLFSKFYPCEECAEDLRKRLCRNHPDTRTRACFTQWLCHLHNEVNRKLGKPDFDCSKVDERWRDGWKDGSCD
PfM18AAP inh – PfM18AAP inhibitors, malaria aminopeptidase, primary screen, biochemical, QFRET, recombinant enzyme | inhibition, % at 7.35 µM | AID 1822, 2009 | H-Glu-NHMec fluorogenic cleavage | 290,000 compounds, 1.2% hits;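 active means inhibition above the campaign mean inhibition over all tested compounds plus 3 SD, cut at about 28% in these data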
HCV NS3 hel inh – inhibitors of HCV NS3 helicase, primary screen, biochemical, Cy5 molecular beacon fluorescence; inhibition, % at 10.9 µM; AID 1800, 2009; NS3 helicase DNA unwinding; 290,000 compounds, 0.56% hits; Hepatitis C virus NS3 helicase;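 active means inhibition above the mean of all tested compounds plus 3 SD, set per campaign, cut at about 35% in these data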
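System: NS3 helicase fragment of HCV / Schedule: 1 h at 25 °C / Control set: DMSO alone as 0% and 110 µM thioflavine S as 100% / Reagent: Cy5/quencher beacon DNA duplex and ATP to start / Technique: Cy5 fluorescence / Replication: singlicate / Evaluation: % inhibition of end-to-start signal ratio versus controls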
EBNA-1 inhibitor – EBNA-1 DNA-binding inhibitors, primary screen, biochemical, fluorescence polarization; 300,000 compounds, 0.34% hits; inhibition, % at 14.8 µM; AID 1950, 2009; in the data active means inhibition above about 28%
Of the large screens only hits and unclear results are named; the others gave an inactive call.

CCOc1ccc(S(=O)(=O)N(C)c2ccc(OCC(=O)Nc3nc4ccccc4s3)cc2)cc1	none
CCc1nc(SCC(=O)c2cccs2)c2oc3ccccc3c2n1	none
COc1cccc(CN2CC(C(=O)NCCCn3cccn3)CCC2=O)c1 (stereo not drawn)	none
Cc1ccc(NC2c3ccccc3C(=O)N2CCN2CCOCC2)cc1 (stereo not drawn)	ALR H2O2 inh 98
CN1CCc2cc3c(c4c2[C@H]1[C@H](O)c1ccccc1-4)OCO3	none
O=C(CNC(=O)N1CC(=O)Nc2ccccc21)NCCc1ccc(Cl)cc1	none
CCC(=NCc1ccco1)c1c(C(F)(F)F)[nH]n(-c2nc3ccccc3s2)c1=O	ALR H2O2 inh 86
N/C(Cn1cncn1)=N\OC(=O)c1ccc(Cl)cc1	none
COc1ccc(N2CCN(C(CNC(=O)c3ccco3)c3cccnc3)CC2)cc1 (stereo not drawn)	ALR H2O2 inh 89
O=S(=O)(c1ccccc1)N1CCN=C1SCc1cccnc1	ALR H2O2 inh 100
COc1ccc(S(=O)(=O)Nc2cc(C(C)C)c(O)cc2C)cc1	ALR H2O2 inh inconclusive
COc1ccc2[nH]c(=S)[nH]c2c1	ALR H2O2 inh 98
N=C(N)SCc1ccccc1Cl	ALR H2O2 inh 100
O=C(CCN1CCOCC1)N1CCCC(Nc2cccc(F)c2)C1 (stereo not drawn)	none
Cc1c(OCC(=O)NC(Cc2ccc(Cl)cc2)C(=O)O)ccc2c3c(c(=O)oc12)CCC3 (stereo not drawn)	none
CCOc1ccc(CCNC(=O)CS(=O)(=O)Cc2nc(-c3ccc(OC)cc3)oc2C)cc1	none
C=CCn1c(C(C)NC(=O)c2ccc(C)cc2)n[nH]c1=S (stereo not drawn)	ALR H2O2 inh 95.4
FC(F)(F)c1cnc(NNC(=S)Nc2ccc(Cl)cc2)c(Cl)c1	ALR H2O2 inh 98
O=C(CC1CC2CCC1C2)NC1CCCCCCC1 (stereo not drawn)	none
CC(=O)c1ccccc1NC(=O)COC(=O)/C=C/c1ccc(C)o1	ALR H2O2 inh 96
O=C(c1ccccc1F)N1CCN(C(=O)C2CC2)CC1	none
CCCCC1=CC2=C(c3ccco3)C(=O)C(C)(OC(=O)c3ccc(OC)cc3)C(=O)C2=CN1C1CCCC1 (stereo not drawn)	core dimer inh 59 (no result: PfM18AAP inh, HCV NS3 hel inh)
O=C(NCC(c1cccnc1)N1CCN(c2ccc(F)cc2)CC1)c1ccc(F)cc1 (stereo not drawn)	ALR H2O2 inh 97.9
Cc1cc(-c2nnc(SCC(=O)NC3CCCC3)o2)no1	none
Cc1ccc(S(=O)(=O)NNC(=O)CCC(=O)Nc2ccc(C)c(C)c2)cc1	none
Cc1ccc(N2CCN(S(=O)(=O)c3ccc4c(c3)oc(=O)n4C)CC2C)cc1 (stereo not drawn)	none
CC(C)(C)c1ccc(C(=O)NCCC(=O)Nc2cc(Cl)ccc2N2CCOCC2)cc1	none (no result: core dimer inh, PfM18AAP inh, HCV NS3 hel inh, EBNA-1 inhibitor)
C#CCOCCOCCOCCNc1nc(N2CCN(C(=O)CCCCCCCCCCNC(=O)[C@H](CO)n3cc(CCCSC)nn3)CC2)nc(N2CCN(C(=O)CCCCCCCCCCNC(=O)[C@H](CCCCN)n3cc(C[C@@H](C)CC)nn3)CC2)n1	none (no result: PfM18AAP inh, HCV NS3 hel inh)
COc1ccc(NC(=O)C2CCCN2c2ccc(OC)c(OC)c2)cc1OC (stereo not drawn)	ALR H2O2 inh 99
O=c1oc(-c2ccccc2)cc(Cl)c1Cl	none
COC(=O)NCC(c1cccnc1)N1CCN(c2ccccc2F)CC1 (stereo not drawn)	none
CCOc1ccc(C(O)c2nccn2Cc2ccccc2)cc1 (stereo not drawn)	none
CC(=O)c1c(NCc2ccccc2)nc(=O)n(-c2ccccc2)c1C	none
Cc1cc(C)cc(OCC(=O)NCCc2nc3ccccc3[nH]2)c1	none
CC1=C(C#N)C(=O)N(C2CCS(=O)(=O)C2)C(=O)/C1=C\c1ccco1 (stereo not drawn)	core dimer inh 77.7, ZTA counter 78.6, EBNA-1 inhibitor 63.2
COc1ccccc1NC(=S)NC(=O)/C=C/c1ccco1	none
Cc1cc(C)c2c(=O)n(CC(=O)NC3CCCC3)sc2n1	PfM18AAP inh 56
CCOCCCNC(=O)c1ccc(-n2c(=S)[nH]c3ccccc3c2=O)cc1	ALR H2O2 inh 84
CC(C)CN(C(=O)COC(=O)CCC(=O)c1ccc(F)cc1)c1c(N)n(Cc2ccccc2)c(=O)[nH]c1=O	none (no result: ALR H2O2 inh, PfM18AAP inh, HCV NS3 hel inh)
O=C(CN(c1ccc2c(c1)OCCO2)S(=O)(=O)c1ccccc1)N1CCN(Cc2ccccc2)CC1	none
COc1ccc(CCC(=O)OC(C)C(=O)c2ccc(C)cc2)cc1 (stereo not drawn)	none
COc1ccc(NC(=O)NC(C)(C(F)(F)F)C(F)(F)F)cc1	none (no result: ALR H2O2 inh)
N#CC[C@H](Cc1ccccc1)N1CCN(Cc2ccccc2)CCC1=O	none (no result: ALR H2O2 inh)
CNc1ncc(C(=O)C(C)(C)C)s1	none
Cc1cc(C)nc(NC(=O)c2ccc(COc3ccccc3Cl)cc2)c1	ALR H2O2 inh 97
COc1ccc(NC(=O)Nc2nnc(N3CCCCC3C)s2)cc1OC (stereo not drawn)	none
Cn1c2ccccc2c2nnc(NN)nc21	PfM18AAP inh 30
CCOc1ccc(C(c2c(C)[nH][nH]c2=O)c2c(C)[nH][nH]c2=O)cc1OC	none
C=CCn1c(-c2cc(OC)cc(OC)c2)n[nH]c1=S	ALR H2O2 inh 96
O=S(=O)(c1ccccc1)N1N=C(c2ccccc2)CC1c1ccccc1F (stereo not drawn)	none
Cc1nc2ncnn2c(N2CCCC(C(=O)Nc3ccc4c(c3)CCC4)C2)c1C (stereo not drawn)	ALR H2O2 inh 91.6
Oc1ccc(/C=N/Nc2ncnc3c2ncn3Cc2ccccc2)cc1O	ALR H2O2 inh 96.0, PfM18AAP inh 38.6
CCOC(=O)c1c(NC(=O)C2C3C=CC(CC3)C2C(=O)O)sc(C)c1C (stereo not drawn)	none
O=C(Nc1ccc(N2CCCCC2)cc1)c1cccnc1	ALR H2O2 inh 98
O=C(COc1ccccc1)Nc1cccc(-c2nc3cc4ccccc4cc3[nH]2)c1	none
O=[N+]([O-])c1ccc(Cl)c(/C=N/n2c(C3CCCCC3)n[nH]c2=S)c1	ALR H2O2 inh 99
CCN(CC)c1ccc(CNc2nc3ccccc3n2CCN2CCOCC2)cc1	ALR H2O2 inh 98
COc1ccc(-c2nsc(C(=O)N(c3ccc(F)cc3)C(C(=O)NC3CCCC3)c3ccc(OC)cc3)c2N)cc1 (stereo not drawn)	core dimer inh 53
CCOc1cc(/C=C2\SC(=S)N(NC(=O)c3cccnc3)C2=O)ccc1O	ALR H2O2 inh 99
